According to ChEMBL document CHEMBL1156205, “Synthesis and antibacterial activity of new 9-O-arylpropenyloxime ketolides” (2010):
In brackets after ≈: the same amount, converted by molar mass.

Tests used:
Assay type in all cases: functional
[1] = tested on: Streptococcus pyogenes; assay: Antibacterial activity against Streptococcus pyogenes ATCC 8668 by agar dilution method
Method in brief: (§1)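 MIC measured by agar dilution on Mueller–Hinton agar. Strains were a reference culture and clinically isolated strains. The pneumococcal isolates were penicillin-susceptible clinical isolates.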

[2] = tested on: Streptococcus pyogenes; assay: Antibacterial activity against Streptococcus pyogenes isolate 3 by agar dilution method; method in brief: as §1
[3] = tested on: Staphylococcus aureus; assay: Antibacterial activity against methicillin-susceptible Staphylococcus aureus ATCC 29213 by agar dilution method
Method in brief: (§2)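 MIC determined by agar dilution on Mueller–Hinton agar against reference strains.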

[4] = tested on: Streptococcus pneumoniae; assay: Antibacterial activity against penicillin intermediate-resistant Streptococcus pneumoniae isolate I3 by agar dilution method
Method in brief: (§3)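 MIC determined by agar dilution on Mueller–Hinton agar against clinically isolated penicillin-intermediate-resistant S. pneumoniae.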

[5] = tested on: Staphylococcus aureus; assay: Antibacterial activity against methicillin-susceptible Staphylococcus aureus isolate 2 by agar dilution method
Method in brief: (§4)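 MIC determined by agar dilution on Mueller–Hinton agar against clinically isolated methicillin-susceptible S. aureus.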

[6] = tested on: Staphylococcus aureus; assay: Antibacterial activity against methicillin-resistant Staphylococcus aureus 2 by agar dilution method
Method in brief: (§5)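 MIC determined by agar dilution on Mueller–Hinton agar against clinical strains of methicillin-resistant S. aureus.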

[7] = tested on: Staphylococcus aureus; assay: Antibacterial activity against methicillin-susceptible Staphylococcus aureus isolate 3 by agar dilution method; method in brief: as §4
[8] = tested on: Staphylococcus aureus; assay: Antibacterial activity against methicillin-resistant Staphylococcus aureus 3 by agar dilution method; method in brief: as §5
[9] = tested on: Staphylococcus aureus; assay: Antibacterial activity against methicillin-resistant Staphylococcus aureus 1 by agar dilution method; method in brief: as §5
[10] = tested on: Streptococcus pneumoniae; assay: Antibacterial activity against Streptococcus pneumoniae ATCC 49619 by agar dilution method; settings: ATCC49619; method in brief: as §2
[11] = tested on: Streptococcus pneumoniae; assay: Antibacterial activity against penicillin intermediate-resistant Streptococcus pneumoniae isolate I1 by agar dilution method; method in brief: as §3
[12] = tested on: Streptococcus pneumoniae; assay: Antibacterial activity against penicillin-susceptible Streptococcus pneumoniae isolate S1 by agar dilution method; method in brief: as §1
[13] = tested on: Streptococcus pyogenes; assay: Antibacterial activity against Streptococcus pyogenes isolate 1 by agar dilution method; method in brief: as §1
[14] = tested on: Streptococcus pneumoniae; assay: Antibacterial activity against penicillin-susceptible Streptococcus pneumoniae isolate S2 by agar dilution method; method in brief: as §1
[15] = tested on: Streptococcus pneumoniae; assay: Antibacterial activity against penicillin intermediate-resistant Streptococcus pneumoniae isolate I2 by agar dilution method; method in brief: as §3
[16] = tested on: Streptococcus pyogenes; assay: Antibacterial activity against Streptococcus pyogenes isolate 2 by agar dilution method; method in brief: as §1
[17] = tested on: Staphylococcus aureus; assay: Antibacterial activity against methicillin-susceptible Staphylococcus aureus isolate 1 by agar dilution method; method in brief: as §4

Structure (SMILES): CC[C@H]1OC(=O)[C@H](C)C(=O)[C@H](C)[C@@H](O[C@@H]2O[C@H](C)C[C@H](N(C)C)[C@H]2O)[C@](C)(OC)C[C@@H](C)/C(=N\OC/C=C/c2cccs2)[C@H](C)[C@@H](O)[C@]1(C)O
- MIC [1]: 0.06 µg/mL (≈ 0.0828 µM)
- MIC [2]: 0.06 µg/mL (≈ 0.0828 µM)
- MIC [3]: 0.5 µg/mL (≈ 0.69 µM)
- MIC [4]: 0.125 µg/mL (≈ 0.172 µM)
- MIC [5]: 0.25 µg/mL (≈ 0.345 µM)
- MIC [6]: 128 µg/mL (≈ 177 µM)
- MIC [7]: 0.25 µg/mL (≈ 0.345 µM)
- MIC [8]: 0.25 µg/mL (≈ 0.345 µM)
- MIC [9]: 128 µg/mL (≈ 177 µM)
- MIC [10]: 0.06 µg/mL (≈ 0.0828 µM)
- MIC [11]: 32 µg/mL (≈ 44.1 µM)
- MIC [12]: 0.06 µg/mL (≈ 0.0828 µM)
- MIC [13]: 0.06 µg/mL (≈ 0.0828 µM)
- MIC [14]: 0.06 µg/mL (≈ 0.0828 µM)
- MIC [15]: 0.125 µg/mL (≈ 0.172 µM)
- MIC [16]: 0.06 µg/mL (≈ 0.0828 µM)
- MIC [17]: 0.5 µg/mL (≈ 0.69 µM)

Structure (SMILES): CC[C@H]1OC(=O)[C@H](C)C(=O)[C@H](C)[C@@H](O[C@@H]2O[C@H](C)C[C@H](N(C)C)[C@H]2O)[C@](C)(OC)C[C@@H](C)/C(=N\OC/C=C/c2cnc3ccccc3c2)[C@H](C)[C@@H](O)[C@]1(C)O
- MIC [1]: 0.06 µg/mL (≈ 0.0779 µM)
- MIC [2]: 0.06 µg/mL (≈ 0.0779 µM)
- MIC [3]: 0.25 µg/mL (≈ 0.325 µM)
- MIC [4]: 4 µg/mL (≈ 5.19 µM)
- MIC [5]: 0.25 µg/mL (≈ 0.325 µM)
- MIC [6]: 128 µg/mL (≈ 166 µM)
- MIC [7]: 0.25 µg/mL (≈ 0.325 µM)
- MIC [8]: 0.25 µg/mL (≈ 0.325 µM)
- MIC [9]: 128 µg/mL (≈ 166 µM)
- MIC [10]: 0.06 µg/mL (≈ 0.0779 µM)
- MIC [11]: 64 µg/mL (≈ 83.1 µM)
- MIC [12]: 0.06 µg/mL (≈ 0.0779 µM)
- MIC [13]: 0.06 µg/mL (≈ 0.0779 µM)
- MIC [14]: 0.06 µg/mL (≈ 0.0779 µM)
- MIC [15]: 0.06 µg/mL (≈ 0.0779 µM)
- MIC [16]: 0.06 µg/mL (≈ 0.0779 µM)
- MIC [17]: 0.25 µg/mL (≈ 0.325 µM)

Structure (SMILES): CC[C@H]1OC(=O)[C@H](C)C(=O)[C@H](C)[C@@H](O[C@@H]2O[C@H](C)C[C@H](N(C)C)[C@H]2O)[C@](C)(OC)C[C@@H](C)/C(=N\OC/C=C/c2ccc3[nH]ccc3c2)[C@H](C)[C@@H](O)[C@]1(C)O
- MIC [1]: 0.25 µg/mL (≈ 0.33 µM)
- MIC [2]: 0.25 µg/mL (≈ 0.33 µM)
- MIC [3]: 1 µg/mL (≈ 1.32 µM)
- MIC [4]: 0.25 µg/mL (≈ 0.33 µM)
- MIC [5]: 1 µg/mL (≈ 1.32 µM)
- MIC [6]: 128 µg/mL (≈ 169 µM)
- MIC [7]: 1 µg/mL (≈ 1.32 µM)
- MIC [8]: 1 µg/mL (≈ 1.32 µM)
- MIC [9]: 128 µg/mL (≈ 169 µM)
- MIC [10]: 0.25 µg/mL (≈ 0.33 µM)
- MIC [11]: 32 µg/mL (≈ 42.2 µM)
- MIC [12]: 0.06 µg/mL (≈ 0.0792 µM)
- MIC [13]: 0.06 µg/mL (≈ 0.0792 µM)
- MIC [14]: 0.06 µg/mL (≈ 0.0792 µM)
- MIC [15]: 0.25 µg/mL (≈ 0.33 µM)
- MIC [16]: 0.25 µg/mL (≈ 0.33 µM)
- MIC [17]: 1 µg/mL (≈ 1.32 µM)

Structure (SMILES): CC[C@H]1OC(=O)[C@H](C)C(=O)[C@H](C)[C@@H](O[C@@H]2O[C@H](C)C[C@H](N(C)C)[C@H]2O)[C@](C)(OC)C[C@@H](C)/C(=N\OC/C=C/c2ccc3c(c2)CCC3=O)[C@H](C)[C@@H](O)[C@]1(C)O
- MIC [1]: 0.25 µg/mL (≈ 0.323 µM)
- MIC [2]: 0.25 µg/mL (≈ 0.323 µM)
- MIC [3]: 1 µg/mL (≈ 1.29 µM)
- MIC [4]: 8 µg/mL (≈ 10.3 µM)
- MIC [5]: 1 µg/mL (≈ 1.29 µM)
- MIC [6]: 128 µg/mL (≈ 166 µM)
- MIC [7]: 1 µg/mL (≈ 1.29 µM)
- MIC [8]: 1 µg/mL (≈ 1.29 µM)
- MIC [9]: 128 µg/mL (≈ 166 µM)
- MIC [10]: 0.25 µg/mL (≈ 0.323 µM)
- MIC [11]: 64 µg/mL (≈ 82.8 µM)
- MIC [12]: 0.06 µg/mL (≈ 0.0776 µM)
- MIC [13]: 0.06 µg/mL (≈ 0.0776 µM)
- MIC [14]: 0.06 µg/mL (≈ 0.0776 µM)
- MIC [15]: 0.25 µg/mL (≈ 0.323 µM)
- MIC [16]: 0.25 µg/mL (≈ 0.323 µM)
- MIC [17]: 1 µg/mL (≈ 1.29 µM)

Structure (SMILES): CC[C@H]1OC(=O)[C@H](C)C(=O)[C@H](C)[C@@H](O[C@@H]2O[C@H](C)C[C@H](N(C)C)[C@H]2O)[C@](C)(OC)C[C@@H](C)/C(=N\OC/C=C/c2cccc(C3OCCO3)c2)[C@H](C)[C@@H](O)[C@]1(C)O
- MIC [1]: 0.25 µg/mL (≈ 0.316 µM)
- MIC [2]: 0.25 µg/mL (≈ 0.316 µM)
- MIC [3]: 0.5 µg/mL (≈ 0.632 µM)
- MIC [4]: 0.25 µg/mL (≈ 0.316 µM)
- MIC [5]: 1 µg/mL (≈ 1.26 µM)
- MIC [6]: 128 µg/mL (≈ 162 µM)
- MIC [7]: 0.5 µg/mL (≈ 0.632 µM)
- MIC [8]: 1 µg/mL (≈ 1.26 µM)
- MIC [9]: 128 µg/mL (≈ 162 µM)
- MIC [10]: 0.25 µg/mL (≈ 0.316 µM)
- MIC [11]: 64 µg/mL (≈ 80.9 µM)
- MIC [12]: 0.06 µg/mL (≈ 0.0759 µM)
- MIC [13]: 0.06 µg/mL (≈ 0.0759 µM)
- MIC [14]: 0.06 µg/mL (≈ 0.0759 µM)
- MIC [15]: 0.25 µg/mL (≈ 0.316 µM)
- MIC [16]: 0.25 µg/mL (≈ 0.316 µM)
- MIC [17]: 1 µg/mL (≈ 1.26 µM)

Structure (SMILES): CC[C@H]1OC(=O)[C@H](C)C(=O)[C@H](C)[C@@H](O[C@@H]2O[C@H](C)C[C@H](N(C)C)[C@H]2O)[C@](C)(OC)C[C@@H](C)/C(=N\OC/C=C/c2ccc3c(c2)OCO3)[C@H](C)[C@@H](O)[C@]1(C)O
- MIC [1]: 0.25 µg/mL (≈ 0.328 µM)
- MIC [2]: 0.25 µg/mL (≈ 0.328 µM)
- MIC [3]: 1 µg/mL (≈ 1.31 µM)
- MIC [4]: 0.25 µg/mL (≈ 0.328 µM)
- MIC [5]: 0.5 µg/mL (≈ 0.655 µM)
- MIC [6]: 128 µg/mL (≈ 168 µM)
- MIC [7]: 0.5 µg/mL (≈ 0.655 µM)
- MIC [8]: 1 µg/mL (≈ 1.31 µM)
- MIC [9]: 128 µg/mL (≈ 168 µM)
- MIC [10]: 0.25 µg/mL (≈ 0.328 µM)
- MIC [11]: 64 µg/mL (≈ 83.9 µM)
- MIC [12]: 0.06 µg/mL (≈ 0.0786 µM)
- MIC [13]: 0.06 µg/mL (≈ 0.0786 µM)
- MIC [14]: 0.06 µg/mL (≈ 0.0786 µM)
- MIC [15]: 0.25 µg/mL (≈ 0.328 µM)
- MIC [16]: 0.25 µg/mL (≈ 0.328 µM)
- MIC [17]: 1 µg/mL (≈ 1.31 µM)

Structure (SMILES): CC[C@H]1OC(=O)[C@H](C)[C@@H](O[C@H]2C[C@@](C)(OC)[C@@H](O)[C@H](C)O2)[C@H](C)[C@@H](O[C@@H]2O[C@H](C)C[C@H](N(C)C)[C@H]2O)[C@](C)(O)C[C@@H](C)C(=O)[C@H](C)[C@@H](O)[C@]1(C)O [ERYTHROMYCIN]
- MIC50 [4]: > 128 µM
- MIC50 [11]: > 128 µM
- MIC50 [15]: > 128 µM
